Results as given in ChEMBL document CHEMBL4616671, “Identification of N-Phenyl-7H-pyrrolo[2,3-d]pyrimidin-4-amine Derivatives as Novel, Potent, and Selective NF-κB Inducing Kinase (NIK) Inhibitors for the Treatment of Psoriasis” (J Med Chem, 2020).
Calls of active or inactive are those of the source. No cut-off for these calls is given here.

Key:
[1] = test system: T-cell; assay: Growth inhibition of mouse T cells at 10 uM after 48 hrs by CCK8 assay; type: cell-based
How it was run: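 Unstimulated mouse splenic T cells exposed to compound at 10 µM. Growth read by CCK-8 absorbance; […]. Mean ± SD, three independent experiments.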

[2] = target: Mitogen-activated protein kinase kinase kinase 14 (Mus musculus) (UniProt Q9WUL6); assay: In vivo inhibition of NIK in po dosed C57 mouse model of IMQ-induced psoriasis assessed as reduction in P52 expression in back skin administered starting from day 3 post IMQ-challenge and measured 2 days post-last dose of IMQ by Western blot analysis; type: functional, organism-based
How it was run: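 IMQ-induced psoriasis in C57 mice, 5% cream daily for 7 days, oral dosing 60 or 120 mg/kg from day 3. Back-skin protein extracts probed by western blot for p100 and p52; band optical density normalized to GAPDH.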

[3] = Elimination half life in human liver microsomes incubated for 10 mins followed by potassium phosphate buffer addition and measured after 5 to 60 mins by LC-MS/MS analysis; type: ADME, Microsome; details: read-out: beta t1/2
How it was run: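 Rat, dog, monkey or human liver microsomes pre-incubated with compound at 37 °C for 10 min; reaction started after pre-warming and stopped at 5, 15, 30, 60 min with chilled quench containing tolbutamide and labetalol. No-cofactor control in 100 mM potassium phosphate for 60 min. LC-MS/MS analysis; first-order fit: k = −slope, T1/2 = 0.693/k, CLint = k/microsomal protein concentration.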

[4] = target: T1, Tyrosine-protein kinase JAK3 (Homo sapiens, UniProt P52333); assay: Inhibition of human JAK3 using [GGEEEEYFELVKKKK] as substrate in presence of [gamma33P]ATP by hotspot assay
T1 sequence (P52333 whole entry): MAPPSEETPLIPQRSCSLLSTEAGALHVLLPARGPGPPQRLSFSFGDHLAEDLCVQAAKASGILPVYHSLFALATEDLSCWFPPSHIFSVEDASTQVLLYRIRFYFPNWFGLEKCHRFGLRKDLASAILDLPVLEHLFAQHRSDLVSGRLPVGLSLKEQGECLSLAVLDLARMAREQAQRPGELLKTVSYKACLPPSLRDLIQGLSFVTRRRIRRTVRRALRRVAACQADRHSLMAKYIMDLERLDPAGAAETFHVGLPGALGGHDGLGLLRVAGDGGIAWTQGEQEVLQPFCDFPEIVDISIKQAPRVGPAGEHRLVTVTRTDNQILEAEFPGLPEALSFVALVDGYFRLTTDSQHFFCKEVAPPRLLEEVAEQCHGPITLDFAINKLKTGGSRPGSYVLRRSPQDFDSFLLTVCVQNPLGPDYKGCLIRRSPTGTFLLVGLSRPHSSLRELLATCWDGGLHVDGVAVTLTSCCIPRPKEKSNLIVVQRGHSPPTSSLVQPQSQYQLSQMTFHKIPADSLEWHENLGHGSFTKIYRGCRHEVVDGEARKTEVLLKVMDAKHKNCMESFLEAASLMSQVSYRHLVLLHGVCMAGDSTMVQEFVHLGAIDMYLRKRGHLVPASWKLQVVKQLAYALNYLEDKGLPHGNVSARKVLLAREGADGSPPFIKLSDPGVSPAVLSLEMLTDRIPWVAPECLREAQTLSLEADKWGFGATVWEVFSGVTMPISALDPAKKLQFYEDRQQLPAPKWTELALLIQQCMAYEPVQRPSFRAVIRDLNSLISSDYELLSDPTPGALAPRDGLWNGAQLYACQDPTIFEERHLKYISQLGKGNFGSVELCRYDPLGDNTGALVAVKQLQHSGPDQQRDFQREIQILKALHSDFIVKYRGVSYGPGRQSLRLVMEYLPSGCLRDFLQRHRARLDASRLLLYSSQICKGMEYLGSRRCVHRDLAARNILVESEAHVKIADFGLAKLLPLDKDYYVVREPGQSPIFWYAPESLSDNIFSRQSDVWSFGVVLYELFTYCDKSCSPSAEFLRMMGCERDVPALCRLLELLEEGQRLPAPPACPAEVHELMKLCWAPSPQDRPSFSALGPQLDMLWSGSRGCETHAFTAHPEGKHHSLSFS

[5] = test system: J774; assay: Antiinflammatory activity in mouse J774 cells assessed as reduction in LPS-induced NOS2 mRNA level by SYBR green dye-based quantitative PCR analysis; type: functional, cell-based
How it was run: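 LPS-stimulated J774 macrophages; mRNA quantified by qPCR using 4 µL cDNA plus 16 µL master mix per reaction. Mean ± SD of three biological replicates; significance by two-tailed Student's t-test against the model group.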

Chain of Mitogen-activated protein kinase kinase kinase 14 (Mus musculus) (Q9WUL6 whole entry): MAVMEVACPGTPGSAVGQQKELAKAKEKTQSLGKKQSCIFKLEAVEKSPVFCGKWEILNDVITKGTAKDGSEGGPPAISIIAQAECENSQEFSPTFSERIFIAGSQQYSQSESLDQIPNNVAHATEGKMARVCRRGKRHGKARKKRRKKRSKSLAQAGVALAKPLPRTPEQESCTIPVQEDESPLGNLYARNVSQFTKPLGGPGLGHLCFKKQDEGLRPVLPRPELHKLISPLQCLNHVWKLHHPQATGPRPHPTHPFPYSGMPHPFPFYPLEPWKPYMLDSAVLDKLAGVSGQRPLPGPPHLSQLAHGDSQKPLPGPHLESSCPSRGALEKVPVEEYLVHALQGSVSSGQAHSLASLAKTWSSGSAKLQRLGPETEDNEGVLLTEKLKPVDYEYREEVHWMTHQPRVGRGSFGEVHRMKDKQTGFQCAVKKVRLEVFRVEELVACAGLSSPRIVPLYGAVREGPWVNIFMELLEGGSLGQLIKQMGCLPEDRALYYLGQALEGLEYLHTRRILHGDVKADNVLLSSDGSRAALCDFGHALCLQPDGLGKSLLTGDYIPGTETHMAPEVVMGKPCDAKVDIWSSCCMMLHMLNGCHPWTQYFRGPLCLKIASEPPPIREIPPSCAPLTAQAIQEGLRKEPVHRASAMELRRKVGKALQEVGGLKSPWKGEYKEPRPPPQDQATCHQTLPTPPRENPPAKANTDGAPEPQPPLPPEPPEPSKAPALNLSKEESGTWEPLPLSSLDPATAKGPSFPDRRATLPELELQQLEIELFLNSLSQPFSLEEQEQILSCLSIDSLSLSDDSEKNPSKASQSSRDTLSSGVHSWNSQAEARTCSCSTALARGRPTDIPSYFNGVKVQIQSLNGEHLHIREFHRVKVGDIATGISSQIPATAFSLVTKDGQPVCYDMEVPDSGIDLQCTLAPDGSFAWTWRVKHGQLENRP

For CC(O)(C#Cc1ccc(N2CCOCC2)c(Nc2ncnc3[nH]ccc23)c1)c1nccs1 (racemic), the Activity [1] was “Non-Toxic”, the inhibition [2] was “Dose-dependent effect” and the half-life [3] was 42.9 min. For the same molecule, the IC50 [4] was 892 nM and the Activity [5] was “Active”.
